# Compound activity: PubChem BioAssay, Sanford-Burnham Center for Chemical Genomics
# Diaphorase act = diaphorase activation or chemical reduction counter-screen; 190,000 tested, 0.005% active; activation factor at 20 µM; Diaphorase/resazurin coupled assay, resorufin fluorescence, 16 min; active compounds read high; 1 = vehicle wells, 0 = NADH-free wells;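 active = diaphorase activity raised at least twofold by the compound at 20 µM; inactive = activation factor below 2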
#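 Test system: Clostridium kluyveri diaphorase, purified enzyme; input: enzyme 0.07 U/mL final; buffer or medium: 50 mM HEPES pH 7.4 with 4.542 mM MgCl2, 0.005% Tween 20; also added: 0.114 mM NADH and 0.1 mM resazurin, final amounts; schedule: 16 min enzyme reaction, ambient temperature; technique: fluorescence of resorufin, 544 nm excitation, 590 nm emission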
# Diaphorase inh = counter-screen for diaphorase-based assays: diaphorase inhibitors and chemical oxidizers | diaphorase resazurin-to-resorufin fluorescence, NADH, 16 min; bacterial (C. kluyveri) enzyme, not human | inhibition, % at 20 µM | 190,000 tested, 0.69% active | AID 1217;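 active = primary screen inhibition at 20 µM above a set limit, cut at about 50% in these data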;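 also: plate controls were DMSO with full reaction for no effect and wells lacking NADH for full effect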
#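 Test system: bacterial diaphorase enzyme (C. kluyveri); Quantity: 0.14 U/mL diaphorase, enzyme working solution; Times: reaction incubation of 16 min at room temperature; Measured by: fluorescence of resorufin formed from resazurin, Ex 544/Em 590 nm; Benchmarks: positive control minus NADH, DMSO neutral control.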
# PfGluPho inh = PfG6PD (Plasmodium falciparum) enzyme inhibition | PfGluPho enzyme, NADPH resazurin-diaphorase fluorescence | inhibition, % at 20 µM | 350,000 tested, 0.78% active;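 active = inhibition reaching at least a set limit at 20 µM in the primary screen, cut at about 59% in these data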;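 also: 0% = DMSO wells with substrate and 100% = DMSO wells lacking glucose-6-phosphate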
# HKDC1 inhibitor = blocks human hexokinase HKDC1 activity; Q2TB90; recombinant HKDC1, G6PDH/diaphorase resazurin coupled fluorescence; inhibition, % at 20 µM; 340,000 tested, 0.16% active;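 active = inhibition above about 35% when tested at 20 µM, limit read from the data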;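 also: plate controls were DMSO wells with enzyme for no effect and DMSO wells lacking enzyme for full effect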
# Target sequence (Q2TB90 whole entry, looked up): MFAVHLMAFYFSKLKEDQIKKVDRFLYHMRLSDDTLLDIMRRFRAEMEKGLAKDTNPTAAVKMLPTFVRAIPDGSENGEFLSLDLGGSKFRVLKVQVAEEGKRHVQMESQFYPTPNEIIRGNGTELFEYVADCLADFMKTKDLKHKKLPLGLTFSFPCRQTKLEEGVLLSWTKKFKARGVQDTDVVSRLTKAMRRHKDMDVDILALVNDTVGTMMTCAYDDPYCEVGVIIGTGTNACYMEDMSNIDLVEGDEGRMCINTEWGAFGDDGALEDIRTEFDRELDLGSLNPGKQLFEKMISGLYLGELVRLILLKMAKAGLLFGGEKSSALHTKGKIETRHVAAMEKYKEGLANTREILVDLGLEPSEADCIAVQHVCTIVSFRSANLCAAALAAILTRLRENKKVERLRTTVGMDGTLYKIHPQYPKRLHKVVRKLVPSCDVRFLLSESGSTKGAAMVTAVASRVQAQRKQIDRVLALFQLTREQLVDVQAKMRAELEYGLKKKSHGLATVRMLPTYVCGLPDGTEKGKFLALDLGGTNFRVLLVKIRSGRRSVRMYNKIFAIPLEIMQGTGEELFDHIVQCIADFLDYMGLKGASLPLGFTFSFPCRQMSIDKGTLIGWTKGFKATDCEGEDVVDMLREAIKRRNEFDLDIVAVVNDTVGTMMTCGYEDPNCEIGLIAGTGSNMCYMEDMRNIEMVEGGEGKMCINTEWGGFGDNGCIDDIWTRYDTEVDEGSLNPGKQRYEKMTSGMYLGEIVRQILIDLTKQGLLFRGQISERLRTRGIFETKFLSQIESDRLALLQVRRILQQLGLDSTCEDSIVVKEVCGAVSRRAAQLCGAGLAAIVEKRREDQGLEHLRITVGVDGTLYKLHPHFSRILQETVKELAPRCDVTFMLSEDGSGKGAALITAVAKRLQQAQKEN
#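 Test system: Recombinant HKDC1 (HK5) hexokinase enzyme, produced in-house | Input: HKDC1 at 5 µg/mL | Buffer or medium: Tris pH 8.0 buffer with MgCl2, Tween-20, BSA, BME | Schedule: 90 min reaction incubation at room temperature, dark | Technique: Resazurin-to-resorufin fluorescence via G6PDH and diaphorase coupling, 525/613 nm | Controls: DMSO wells with and without enzyme mix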
# G6PDH counter = counter-screen for G6PDH assay hits: L. mesenteroides G6PDH inhibition | 200,000 tested, 0.12% active | inhibition, % at 5 µM | Purified L. mesenteroides G6PDH, diaphorase/resazurin coupled fluorescence, 45 min | AID 1020; in the data active = inhibition above about 50%
# HKDC1 act conf2 = HKDC1 (human) activation, single-dose confirmed; shares compounds with HKDC1 inhibitor; recombinant HKDC1, G6PDH/diaphorase resazurin fluorescence; active compounds read low; inhibition, % at 20 µM; 740 tested, 14% active; AID 504708;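 active = inhibition at or below a set negative limit, negative inhibition meaning the enzyme was activated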
# PfG6PD confirm = confirmation of Plasmodium falciparum G6PD inhibitors; recombinant PfGluPho, NADPH-diaphorase-resazurin fluorescence; 2,400 tested, 34% active; inhibition, % at 20 µM; shares compounds with PfGluPho inh;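 active = inhibition of at least 50% at 20 µM in any single replicate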;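 also: 0% = DMSO with substrate and 100% = DMSO lacking glucose-6-phosphate substrate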
# Diaph ctr 10uM = counter-screen for P. falciparum G6PD inhibitors: diaphorase inhibitors, oxidizers. inhibition, % at 20 µM. diaphorase-coupled resazurin reduction, fluorescence, NADPH 10 uM. 820 tested, 39% active. shares compounds with PfGluPho inh;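 active = average inhibition reaching 50% or more with the compound at 20 µM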;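 also: resorufin red fluorescence formed as diaphorase reduces resazurin using NADPH; 0% = DMSO with enzyme and 100% = DMSO without enzyme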
# Diaph ctr 30uM = inhibits diaphorase or oxidizes, flagging false PfG6PD hits | inhibition, % at 20 µM | Diaphorase/resazurin coupled assay, resorufin fluorescence, 30 uM NADPH | shares compounds with PfGluPho inh | 820 tested, 29% active;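 active = inhibition averaging 50% or more, tested at 20 µM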;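 also: 0% = DMSO with enzyme and 100% = DMSO wells lacking diaphorase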
# The depositor's hits bear a star; / = not tested or not shown; ! = not confirmed by another sample. Most compounds without a hit are left out; they make up all but 1.3% or so of the library.
SMILES,Diaphorase act,Diaphorase inh,PfGluPho inh,HKDC1 inhibitor,G6PDH counter,HKDC1 act conf2,others
CC(C)CNC(=O)COC(=O)CNC(=O)c1cc(Cl)cc([N+](=O)[O-])c1,0.9,11,15,-52,-5,-24,
COc1cc(C(=O)OC(C)CN2CCCCC2)cc(OC)c1OC (centres undefined),/,/,4,-8,/,/,
COc1ccc(/C=N/n2c(C)nc3sc(C)c(C)c3c2=O)cc1OC,/,/,3,-9,14,/,
Cc1ccccc1NC(=S)N/N=C/c1ccc(O)cc1O,/,/,-23,-42,/,-12,
O=C(c1ccccc1)c1n[nH]c(-c2ccccc2)cc1=O,0.9,6,-3,-42,3,16,
CSc1ccc(Cl)c(C(=O)N2CCOc3ccccc32)c1,/,/,6,-3,/,/,
NC(=O)C1CCN(CC(=O)Nc2ccccc2Sc2ccc(Cl)cc2)CC1,0.9,14,65*,-8,14,/,PfG6PD confirm=40
C=CCN=C1S/C(=C\N(C)C)C(=O)N1S(=O)(=O)c1ccc(C)cc1,/,/,7,-2,/,/,
COc1ccc2ccccc2c1-c1sc(Nc2ccccc2)n[n+]1-c1ccc(F)cc1,/,/,99*,-1,/,/,PfG6PD confirm=79*;Diaph ctr 10uM=75*;Diaph ctr 30uM=59*
Cc1ccc(S(=O)(=O)NCC(=O)OCc2cc(=O)oc3c(C)c(C)ccc23)cc1C,/,/,5,0,/,/,
O=C(NCc1ccccn1)c1cc(-n2cnnc2)ccc1Cl,0.9,5,-4,-4,22,/,
O=C1c2cccc3cccc(c23)C(=O)N1CCCc1n[nH]c(=S)n1-c1ccccc1,0.6,39,36,10,4,/,
COCCn1c(C)cc(C(=O)CSc2nc(C)c(C)c(C)n2)c1C,1,-2,32,-4,0,/,
Cc1ccccc1Oc1ccc2c(c1)[C@@H]1C[C@H](N(C)C(=S)Nc3ccc(F)cc3)[C@H]([C@H](C)O)C(=O)N1CC2,/,/,21,/,/,/,
Clc1cccc(-c2nn3c(Cn4cnc5ccccc54)nnc3s2)c1,1,3,62*,4,-30,/,PfG6PD confirm=25
COc1cccc(-n2sc3c(c2=S)-c2cc(OC)ccc2NC3(C)C)c1,0.7,28,23,2,5,/,
O=[N+]([O-])c1ccc(Sc2cccc3cccnc23)c2cccnc12,0.4,59*,94*,7,23,/,PfG6PD confirm=53*;Diaph ctr 10uM=66*;Diaph ctr 30uM=46
CCOc1ccc(NCc2nnc(SCC(=O)Nc3cc(C)on3)n2-c2ccccc2OC)cc1,0.8,16,5,17,1,/,
C=C(C)C1CC=C(C)/C(=N/NC(=O)COc2ccc(C)cc2)C1 (centres undefined),1,1,-18,-5,0,/,
Cc1ccc(S(=O)(=O)N(C)C)cc1NC(=O)COC(=O)c1ccc2c(c1)OCO2,0.8,20,-8,-9,-9,/,
COC(=O)c1ccc(CCc2cc(O)c(Br)cc2O)cc1,/,/,119*,69*,/,54,PfG6PD confirm=19
N=C1/C(=C/c2coc3ccccc3c2=O)C(=O)N=C2SC(c3ccco3)=NN12,/,/,15,38*,/,-9,
COc1cccc(N2CC(C(=O)Nc3c(C(N)=O)oc4ccccc34)CC2=O)c1 (centres undefined),/,/,1,5,/,/,
CCCCCCCC[n+]1c(C)n(-c2ccccc2)c2ccc(NC(C)=O)cc21,0.9,6,4,1,0,/,
CC1CC(=O)N(CC(=O)NC2CCCCC2)c2ccccc2S1 (centres undefined),/,/,10,-2,/,/,
SMILES,Diaphorase act,Diaphorase inh,PfGluPho inh,HKDC1 inhibitor,G6PDH counter,HKDC1 act conf2,others
Cc1nnc2ccc(-c3ccc(NC(=O)Cc4cccs4)cc3)nn12,/,/,4,7,/,/,
CC(C)c1nc2oc3c(=O)[nH]cnc3c2c2c1COC(C)(C)C2,/,/,32,36*,/,48,
O=C1C(F)=CC(COC(c2ccccc2)(c2ccccc2)c2ccccc2)OC1n1cc(F)c(=O)[nH]c1=O (centres undefined),/,/,59*,40*,/,14,PfG6PD confirm=-3
Cc1ccc(-c2nc3c(c(=O)c4ccccc4n3C)c(=O)n2Cc2ccco2)cc1,/,/,23,9,/,/,
O=[N+]([O-])c1ccc(N/N=C/c2cccs2)nc1,/,/,8,-6,/,/,
COc1ccc(S(=O)(=O)Nc2ccc(O)c3ccccc23)cc1,0.9,8,40,46*,31,51,
CCOC(=O)N=Nc1c2ccccc2c2nc3no[nH]c3nc12,0.8,20,69*,33,55*,/,PfG6PD confirm=61*;Diaph ctr 10uM=51*;Diaph ctr 30uM=51*
Cc1nc2c(O)c3c(c(O)c2nc1C)C1C=CC3CC1,/,/,123*,82*,/,90,PfG6PD confirm=102*;Diaph ctr 10uM=95*;Diaph ctr 30uM=89*
COCCCNC(=O)Cc1coc2ccc3ccccc3c12,0.9,8,9,0,-6,/,
C[n+]1c2cc(N)ccc2cc2ccc(N)cc21,/,/,78*,44*!,/,-20,PfG6PD confirm=19
COc1cc([N+](=O)[O-])ccc1-c1ccc(/C=C2\C(=O)ON=C2c2ccccc2)o1,/,/,74*,44*,/,25,PfG6PD confirm=-9
COc1cccc(NC(=O)c2ccc(-c3ccc([N+](=O)[O-])cc3)o2)c1,/,/,64*,4,13,/,PfG6PD confirm=6
COc1ccc(OC)c(NC(=O)CCN2C(=O)c3ccccc3C2=O)c1,/,/,4,4,/,/,
O=[N+]([O-])c1ccccc1/C=C/C=N/n1c(-c2cc(-c3ccccc3)n[nH]2)n[nH]c1=S,/,/,15,-4,/,/,
Cc1cnc(NC(=O)c2ccc3c(c2)OCCO3)s1,/,/,16,3,/,/,
COc1ccc(CCNCCC(c2ccccc2)c2ccccc2)cc1OC,/,/,-6,/,/,/,
COc1ccc(CN2C=C3C(=O)C(C)(OC(=O)CCc4ccccc4)C(=O)C=C3C=C2c2ccc(C#N)cc2)cc1 (centres undefined),/,/,52,30,/,/,
CCOc1cc(C(=S)N2CCN(C)CC2)ccc1OCC(=O)N1CCOCC1,0.9,10,12,-4,4,/,
O=C(CN1CCN(c2ccc(O)cc2)CC1)Nc1cc(S(=O)(=O)N2CCCC2)ccc1Cl,0.8,23,67*,12,6,/,PfG6PD confirm=30
O=C(/C=C/c1ccc(Br)cc1)NC(=S)Nc1ccc(S(=O)(=O)Nc2nccs2)cc1,0.8,17,3,30,-22,40,
N#CCn1c(CN2CCCC2)nc2ccccc2c1=O,/,/,-18,1,/,/,
